Results from ChEMBL document CHEMBL4842335, “Discovery of penipanoid C-inspired 2-(3,4,5-trimethoxybenzoyl)quinazolin-4(3H)-one derivatives as potential anticancer agents by inhibiting cell proliferation and inducing apoptosis in hepatocellular carcinoma cells” (Eur J Med Chem, 2021).
Active and inactive are the calls of the source. No cut-off for these calls is given here.

Assays:
Bel-7402 [1] = test: Inhibition of colony formation in human Bel-7402 cells at 1.6 to 3.2 uM measured after 10 days by crystal violet staining based assay relative to control; assay type: functional, cell-based; conditions: dose 1.6-3.2 µM, time 10.0 day
In short: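 1000 cells/well seeded, attached overnight in DMEM + 10% FBS, then grown 10 days at 37 °C, 5% CO₂ with 0, 0.2, 0.4, 0.8, 1.6 or 3.2 µM. Fixed in 4% paraformaldehyde 15 min, stained 0.1% crystal violet 30 min, colonies counted; formation rate relative to solvent control.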

HepG2 [2] = test: Induction of apoptosis in human HepG2 cells assessed as dead cells at 0.8 uM incubated for 48 hrs by Annexin V and dead cell assay kit (reference value: 0.55%); assay type: functional
In short: (§1)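 HepG2 cells were grown in DMEM and exposed to 0, 0.8, 1.6 or 3.2 µM test agent or DMSO vehicle for 48 h. Apoptosis was then read on a Muse cell analyzer using an Annexin V & Dead Cell kit, which separates live, early apoptotic, late apoptotic and dead populations. The figure legend gives n = 3 with SEM.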

HepG2 [3] = test: Induction of apoptosis in human HepG2 cells assessed as increase in cleaved Caspase 3 level at 1.6 to 3.2 uM after 48 hrs by Western blot analysis; conditions: dose 1.6-3.2 µM
[4] = target: T1, Mitogen-activated protein kinase; ERK1/ERK2 (Homo sapiens) (UniProt P27361+P28482); test: Upregulation of ERK1/2 phosphorylation in human Bel-7402 cells incubated for 48 hrs by Western blot analysis
HepG2 [5] = test: Induction of apoptosis in human HepG2 cells assessed as early apoptotic cells at 1.6 uM incubated for 48 hrs by Annexin V and dead cell assay kit (reference value: 4.55%); assay type: functional; in short: as §1
Bel-7402 [6] = test: Induction of cell cycle arrest in human Bel-7402 cells assessed as accumulation at S phase at 0.8 uM incubated for 48 hrs by flow cytometry (reference value: 28.48%); assay type: functional
HepG2 [7] = test: Antitumor activity against human HepG2 cells xenografted in BALB/c mouse assessed as tumor growth inhibition at 8 mg/kg, ip relative to control; assay type: functional; conditions: read-out: TGI
In short: (§2)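 Female BALB/c nude mice (14–17 g) given HepG2 s.c. (1×10⁶/mouse); at 100–200 mm³ tumours, randomised to 3 groups of 5. Daily i.p. dosing at 4 or 8 mg/kg for 20 days; vehicle 15% N-methylpyrrolidone/25% Solutol HS-15/60% saline. Caliper volume twice weekly, TV = width² × length/2; inhibition from volume change versus vehicle group.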

HepG2 [8] = test: Antitumor activity against human HepG2 cells xenografted in BALB/c mouse assessed as tumor growth inhibition at 4 mg/kg, ip relative to control; assay type: functional; conditions: read-out: TGI; in short: as §2
Bel-7402 [9] = test: Induction of cell cycle arrest in human Bel-7402 cells assessed as accumulation at G1 phase at 0.8 uM incubated for 48 hrs by flow cytometry (reference value: 46.32%); assay type: functional
Bel-7402 [10] = test: Induction of cell cycle arrest in human Bel-7402 cells assessed as accumulation at S phase at 1.6 uM incubated for 48 hrs by flow cytometry (reference value: 28.48%); assay type: functional
HepG2 [11] = test: Induction of apoptosis in human HepG2 cells assessed as dead cells at 3.2 uM incubated for 48 hrs by Annexin V and dead cell assay kit (reference value: 0.55%); assay type: functional; in short: as §1
U-251 = test: Cytotoxicity against human U251 cells assessed as inhibition of proliferation incubated for 72 hrs by MTT assay; assay type: functional, cell-based; conditions: U-251, 72 h
In short: (§3)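 Cells plated at 3×10³/well, grown overnight in DMEM + 10% FBS, then exposed to compounds (DMSO stocks; 0.1% DMSO negative control) for 72 h at 37 °C. MTT (5 mg/mL in PBS, added at 10%) for 4 h, formazan dissolved in DMSO, A570 read. Inhibition = (Ac−As)/(Ac−Ab)×100; IC50 by calculator; ≥3 independent repeats.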

HepG2 [12] = test: Induction of apoptosis in human HepG2 cells assessed as early apoptotic cells at 0.8 uM incubated for 48 hrs by Annexin V and dead cell assay kit (reference value: 4.55%); assay type: functional; in short: as §1
[13] = Toxicity in BALB/c mouse xenografted with human HepG2 cells at 4 to 8 mg/kg, ip relative to control; assay type: organism-based; conditions: in vivo, dose 4-8 mg/kg
In short: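 Female BALB/c nude mice (14–17 g) carrying s.c. HepG2 xenografts (100–200 mm³), 5 per group. Dosed i.p. daily for 20 days at 4 or 8 mg/kg in 15% N-methylpyrrolidone/25% Solutol HS-15/60% saline, with vehicle controls. Body weight tracked over the treatment.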

HepG2 [14] = test: Induction of reactive oxygen species generation in human HepG2 cells incubated for 48 hrs by DCFH-DA based fluorescent microscopy; assay type: functional, cell-based; conditions: dose 1.6-3.2 µM
In short: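 HepG2 cultured 48 h with 0, 0.8, 1.6 or 3.2 µM, washed, loaded with […] DCFH-DA for 20 min at 37 °C in the dark; fluorescence viewed by microscopy.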

HepG2 [15] = test: Induction of apoptosis in human HepG2 cells assessed as early apoptotic cells at 3.2 uM incubated for 48 hrs by Annexin V and dead cell assay kit (reference value: 4.55%); assay type: functional; in short: as §1
[16] = target: T1, Mitogen-activated protein kinase; ERK1/ERK2 (Homo sapiens); test: Inhibition of ERK1/2 phosphorylation in human HepG2 cells incubated for 48 hrs by Western blot analysis; assay type: cell-based
In short: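 HepG2 treated 48 h with 0, 1.6 or 3.2 µM; lysates run on 12.5% SDS-PAGE, PVDF transfer, primary antibodies (AKT, p-AKT, ERK1/2, p-ERK1/2; 1:1000) overnight at 4 °C, HRP secondaries 1 h, chemiluminescence. Phosphorylation quantified relative to untreated control set to 1; SD, n = 3.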

Bel-7402 [17] = test: Induction of cell cycle arrest in human Bel-7402 cells assessed as accumulation at G1 phase at 3.2 uM incubated for 48 hrs by flow cytometry (reference value: 46.32%); assay type: functional
HepG2 [18] = test: Induction of apoptosis in human HepG2 cells assessed as increase in cleaved PARP level at 1.6 to 3.2 uM after 48 hrs by Western blot analysis; conditions: dose 1.6-3.2 µM
HepG2 [19] = test: Induction of apoptosis in human HepG2 cells assessed as late apoptotic cells at 0.8 uM incubated for 48 hrs by Annexin V and dead cell assay kit (reference value: 1%); assay type: functional; in short: as §1
HepG2 [20] = test: Induction of cell cycle arrest in human HepG2 cells assessed as accumulation at G1 phase at 1.6 uM incubated for 48 hrs by flow cytometry (reference value: 46.88%); assay type: functional
HepG2 [21] = test: Cytotoxicity against human HepG2 cells assessed as inhibition of proliferation incubated for 72 hrs by MTT assay; assay type: functional, cell-based; conditions: HepG2, 72 h; in short: as §3
HepG2 [22] = test: Induction of apoptosis in human HepG2 cells assessed as late apoptotic cells at 3.2 uM incubated for 48 hrs by Annexin V and dead cell assay kit (reference value: 1%); assay type: functional; in short: as §1
A549 = test: Cytotoxicity against human A549 cells assessed as inhibition of proliferation incubated for 72 hrs by MTT assay; assay type: functional, cell-based; conditions: A549, 72 h; in short: as §3

T1 sequence (P27361 whole entry, looked up): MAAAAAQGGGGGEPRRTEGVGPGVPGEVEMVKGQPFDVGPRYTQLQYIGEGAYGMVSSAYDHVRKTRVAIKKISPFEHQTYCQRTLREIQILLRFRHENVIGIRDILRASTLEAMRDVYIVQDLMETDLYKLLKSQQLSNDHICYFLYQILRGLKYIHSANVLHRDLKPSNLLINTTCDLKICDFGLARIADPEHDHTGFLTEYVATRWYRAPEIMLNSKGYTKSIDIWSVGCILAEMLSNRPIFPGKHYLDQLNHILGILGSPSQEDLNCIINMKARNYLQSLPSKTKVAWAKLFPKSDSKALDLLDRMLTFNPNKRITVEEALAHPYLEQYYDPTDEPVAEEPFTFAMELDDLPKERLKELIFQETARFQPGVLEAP
T1 sequence (P28482 whole entry, looked up): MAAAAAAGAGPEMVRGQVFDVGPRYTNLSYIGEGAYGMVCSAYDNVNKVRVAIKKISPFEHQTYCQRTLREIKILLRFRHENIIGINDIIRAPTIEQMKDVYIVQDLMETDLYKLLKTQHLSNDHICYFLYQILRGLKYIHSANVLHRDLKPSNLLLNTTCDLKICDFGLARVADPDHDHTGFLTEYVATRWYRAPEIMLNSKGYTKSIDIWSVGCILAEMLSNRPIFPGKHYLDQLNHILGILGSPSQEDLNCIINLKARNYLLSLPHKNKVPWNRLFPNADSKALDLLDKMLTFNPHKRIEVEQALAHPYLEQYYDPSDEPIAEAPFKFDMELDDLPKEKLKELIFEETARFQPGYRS

For `COc1cc(C(=O)c2nc3ccccc3c(=O)[nH]2)cc(OC)c1OC`, the Activity (Bel-7402 [1]) was “Active”, the Activity (HepG2 [2]) was 0.45% and the Activity (HepG2 [3]) was “Active”. For the same molecule, the Activity [4] was “Dose-Dependent Effect”, the Activity (HepG2 [5]) was 11.7% and the Activity (Bel-7402 [6]) was 33.11%. For the same molecule, the inhibition in vivo at 8 mg/kg (HepG2 [7]) was 67.6%, the inhibition in vivo at 4 mg/kg (HepG2 [8]) was 19.1% and the Activity (Bel-7402 [9]) was 39.2%. For the same molecule, the Activity (Bel-7402 [10]) was 34.5%, the Activity (HepG2 [11]) was 0.55% and the IC50 (U-251) was 5.48 µM. For the same molecule, the Activity (HepG2 [12]) was 5.8%, the Activity [13] was “Non-Toxic” and the Activity (HepG2 [14]) was “Active”. For the same molecule, the Activity (HepG2 [15]) was 22.1%, the inhibition [16] was “Dose-Dependent Effect” and the Activity (Bel-7402 [17]) was 26.15%. The Activity (HepG2 [18]) was “Active”, the Activity (HepG2 [19]) was 2% and the Activity (HepG2 [20]) was 29.17%. It also gave an IC50 (HepG2 [21]) of 1.22 µM, an Activity (HepG2 [22]) of 24.15% and an IC50 (A549) of 3.88 µM.
